From ChEMBL document CHEMBL4017491, “Phthalazino[1,2-b]quinazolinones as p53 Activators: Cell Cycle Arrest, Apoptotic Response and Bak-Bcl-xl Complex Reorganization in Bladder Cancer Cells” (J Med Chem, 2017)
The source made the active and inactive calls. The rule behind the calls is not given here.

Columns and labels:
[1] = test system: J82; assay: Cell cycle arrest in human J82 cells assessed as accumulation at S phase at 1 uM after 48 hrs by propidium iodide staining based FACS analysis (reference value: 46.79 %); assay type: functional
Procedure, shortened: (§1)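 Cells treated with 1−10 μM for 48 h, trypsinized, and fixed in 70% ethanol. Stained with 50 μg/mL propidium iodide and phase distribution analyzed by flow cytometry. Mean ± SD from three independent measurements.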

[2] = test system: J82; assay: Cell cycle arrest in human J82 cells assessed as accumulation at G1 phase at 5 uM after 48 hrs by propidium iodide staining based FACS analysis (reference value: 42.29 %); assay type: functional; procedure, shortened: as §1
[3] = test system: NCI-H460; assay: Antiproliferative activity against human NCI-H460 cells by MTT assay; assay type: functional, cell-based
Procedure, shortened: (§2)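 Cell lines cultured in RPMI 1640 with 10% FBS. Viability read by MTT (5 mg/mL, 4 h at 37 °C), with formazan dissolved in DMSO and absorbance taken at 490 nm. Viability (%) = A490 treated / A490 control × 100. IC50 taken from dose-response curves, from three independent experiments each run in triplicate.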

[4] = target: Cellular tumor antigen p53 (Homo sapiens) (UniProt P04637); assay: Induction of phospho-p53 accumulation in mitochondria of human T24 cells up to 10 uM after 24 hrs by Western blot method
Chain of Cellular tumor antigen p53 (Homo sapiens) (P04637 whole entry, looked up): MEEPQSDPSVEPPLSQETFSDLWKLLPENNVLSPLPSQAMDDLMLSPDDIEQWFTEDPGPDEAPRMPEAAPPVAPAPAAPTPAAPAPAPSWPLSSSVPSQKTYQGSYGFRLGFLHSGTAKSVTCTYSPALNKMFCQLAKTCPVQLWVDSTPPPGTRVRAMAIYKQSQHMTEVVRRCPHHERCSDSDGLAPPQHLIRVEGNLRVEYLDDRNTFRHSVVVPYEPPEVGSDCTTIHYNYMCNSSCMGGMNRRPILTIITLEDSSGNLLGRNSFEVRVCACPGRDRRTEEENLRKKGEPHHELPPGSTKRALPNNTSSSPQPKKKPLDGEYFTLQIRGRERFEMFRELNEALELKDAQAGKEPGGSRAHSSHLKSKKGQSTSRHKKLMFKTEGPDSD

[5] = test system: T-24; assay: Effect on cell cycle distribution in human T24 cells assessed as live cells at 10 uM after 1 hr by Annexin V-FITC/propidium iodide staining based FACS analysis (reference value: 98.3%); assay type: functional
[6] = test system: T-24; assay: Induction of apoptosis in human T24 cells assessed as late apoptotic cells at 5 uM by Annexin V-FITC/propidium iodide based flow cytometric analysis (reference value: 0.193%); assay type: functional
[7] = test system: Escherichia coli; assay: Induction of conformational change in Escherichia coli pBR322 DNA at 1 to 10 uM after 1 hr by DNA relaxation assay
Procedure, shortened: (§3)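 Plasmid pBR322 incubated 1 h with 1–10 μM in 5 mM Tris-HCl, 50 mM NaCl, pH 7.2. Samples run on 1.5% agarose and stained with 0.5 μg/mL ethidium bromide. Lane controls: 1% DMSO (negative) and ethidium bromide (positive).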

[8] = test system: T-24; assay: Antiproliferative activity against human T24 cells harboring scRNA after 48 hrs by MTT assay; assay type: functional, cell-based
Procedure, shortened: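 T24 cells pre-exposed to p53-siRNA or scrambled RNA for 24 h, then treated with a concentration series for 48 h. Proliferation measured by MTT read at 490 nm, expressed as % of control absorbance.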

[9] = target: Cellular tumor antigen p53 (Homo sapiens) (UniProt P04637); assay: Induction of phospho-p53 accumulation in human T24 cells assessed as activation of bak at 1 to 10 uM after 48 hrs by Hoechst 33258 staining based fluorescence confocal microscopic analysis; assay type: cell-based
Procedure, shortened: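 T24 cells treated for 48 h, fixed in 4% paraformaldehyde. Immunostained with antibody to active (N-terminal) Bak and a Cy3-conjugated secondary antibody. Imaged by confocal microscopy at 400×.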

[10] = test system: DU-145; assay: Antiproliferative activity against human DU145 cells harboring p53 mutant by MTT assay; assay type: functional, cell-based; procedure, shortened: as §2
[11] = test system: J82; assay: Cell cycle arrest in human J82 cells assessed as accumulation at S phase at 10 uM after 48 hrs by propidium iodide staining based FACS analysis (reference value: 46.79 %); assay type: functional; procedure, shortened: as §1
[12] = test system: HepG2; assay: Antiproliferative activity against human HepG2 cells by MTT assay; assay type: functional, cell-based; procedure, shortened: as §2
[13] = test system: J82; assay: Cell cycle arrest in human J82 cells assessed as accumulation at G2 phase at 5 uM after 48 hrs by propidium iodide staining based FACS analysis (reference value: 10.92 %); assay type: functional; procedure, shortened: as §1
[14] = test system: MGC-803; assay: Antiproliferative activity against human MGC803 cells by MTT assay; assay type: functional, cell-based; procedure, shortened: as §2
[15] = test system: T-24; assay: Induction of apoptosis in human T24 cells assessed as late apoptotic cells at 1 uM by Annexin V-FITC/propidium iodide based flow cytometric analysis (reference value: 0.193%); assay type: functional
[16] = test system: T-24; assay: Antiproliferative activity against human T24 cells by MTT assay; assay type: functional, cell-based; procedure, shortened: as §2
[17] = test system: T-24; assay: Effect on cell cycle distribution in human T24 cells assessed as late necrotic cells at 1 uM after 1 hr by Annexin V-FITC/propidium iodide staining based FACS analysis (reference value: 1.71%); assay type: functional
[18] = test system: J82; assay: Cell cycle arrest in human J82 cells assessed as accumulation at S phase at 5 uM after 48 hrs by propidium iodide staining based FACS analysis (reference value: 46.79 %); assay type: functional; procedure, shortened: as §1
[19] = test system: LNCaP; assay: Antiproliferative activity against human LNCAP cells harboring wild type p53 by MTT assay; assay type: functional, cell-based; procedure, shortened: as §2
[20] = test system: T-24; assay: Cell cycle arrest in human T24 cells assessed as effect on CDK4 expression up to 10 uM after 24 hrs by Western blot analysis; assay type: functional, cell-based
Procedure, shortened: (§4)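 T24 cells, 3 × 10^5 per well, grown to 85−95% confluence, then exposed to 0−10 μM for 24 h. Whole-cell extracts in sample buffer run on SDS-polyacrylamide gels and transferred to nitrocellulose. Blots probed with primary antibodies and AP-linked anti-rabbit IgG, detected by ECL. Blots stripped and reprobed for β-actin as loading control.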

[21] = test system: T-24; assay: Induction of apoptosis in human T24 cells assessed as increase in bim level up to 10 uM after 24 hrs by Western blot analysis; assay type: functional, cell-based
Procedure, shortened: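 T24 cells (3 × 10^5 per well) grown to 85–95% confluence, then exposed 24 h to 0–10 μM. Whole-cell extracts run on SDS-PAGE and blotted to nitrocellulose. Probed with the indicated antibodies and AP-linked anti-rabbit IgG, with ECL detection. Blots stripped and reprobed for β-actin as loading control.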

[22] = test system: T-24; assay: Induction of apoptosis in human T24 cells assessed as necrotic cells at 1 uM by Annexin V-FITC/propidium iodide based flow cytometric analysis (reference value: 8.53%); assay type: functional
[23] = test system: Escherichia coli; assay: Induction of DNA damage in Escherichia coli pBR322 DNA assessed as effect on mobility rate at 1 to 10 uM after 1 hr by DNA relaxation assay; procedure, shortened: as §3
[24] = test system: T-24; assay: Induction of apoptosis in human T24 cells assessed as necrotic cells at 5 uM by Annexin V-FITC/propidium iodide based flow cytometric analysis (reference value: 8.53%); assay type: functional
[25] = test system: T-24; assay: Effect on Bcl-Xl expression in human T24 cells up to 10 uM after 24 hrs by Western blot analysis; assay type: functional, cell-based; procedure, shortened: as §4
[26] = test system: T-24; assay: Effect on cell cycle distribution in human T24 cells assessed as late necrotic cells at 5 uM after 1 hr by Annexin V-FITC/propidium iodide staining based FACS analysis (reference value: 1.71%); assay type: functional
[27] = test system: Mus musculus; assay: Induction of phospho-p53 expression in BALB/C nude mouse xenografted with human T24 cells at 6 to 12 mg/kg, ip administered every 2 days for 16 days by immunoblot analysis
[28] = test system: T-24; assay: Cell cycle arrest in human T24 cells assessed as reduction in cell size at 5 uM after 48 hrs by FACS analysis relative to control; assay type: functional; set-up: scale not given: the % may be the effect or the level left
Procedure, shortened: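 T24 cells treated for 48 h with 5 μM or DMSO, then ethanol-fixed and PI-stained. Relative cell size taken as mean forward scatter (FSC-H) by flow cytometry, compared with control.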

[29] = test system: Mus musculus; assay: Down regulation of Bak expression in BALB/C nude mouse xenografted with human T24 cells at 6 to 12 mg/kg, ip administered every 2 days for 16 days by immunoblot analysis

- IC50 [3]: 5.03 µM
- Activity [4]: Active
- Activity [7]: inactive
- Activity [9]: Active
- IC50 [12]: 3.8 µM
- IC50 [14]: 4.29 µM
SMILES: CN(C)CCNc1nn2c(=O)c3cc(Br)ccc3nc2c2ccccc12
- Activity [1]: 39.51%
- Activity [2]: 17.78%
- Activity [5]: 86.6%
- Activity [6]: 10.2%
- Activity [8]: Dose-dependent effect
- Activity [10]: inactive
- Activity [11]: 64.2%
- Activity [13]: 38.21%
- Activity [15]: 5.29%
- IC50 [16]: 3.09 µM
- Activity [17]: 6.54%
- Activity [18]: 44.01%
- Activity [19]: Active
- Activity [20]: inactive
- Activity [21]: Active
- Activity [22]: 6.77%
- Activity [23]: inactive
- Activity [24]: 0.661%
- Activity [25]: inactive
- Activity [26]: 10.6%
- Activity [27]: Active
- Activity [28]: 87.7%
- Activity [29]: Active
